Series [1] is described as follows: Drug level in Sprague-Dawley rat liver at 3 mg/kg, po after 6 hrs. The series is classed as ADME, organism-based. Also noted: dose 3 mg/kg, route oral. The following applies: read-out: Drug uptake. A digest of the protocol:
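Sprague-Dawley rats (n = 3) received the compound as its TFA salt in DMSO/PEG400/water 20%/60%/20%, as a single iv dose of 3 mg/kg or a single oral dose of 3 mg/kg. Liver tissue and plasma concentrations were measured 6 h after the oral dose.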

A further series concerns Mus musculus. The series is described as follows: Toxicity in SCID mouse assessed as change in organ weight at 50 mg/kg, ip bid for 5 days. On the set-up: dose 50 mg/kg, route intraperitoneal. The series is classed as organism-based. To be noted: in vivo, 120 h. A digest of the protocol: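 Non-infected SCID mice (n = 3) received 50 mg/kg by intraperitoneal injection twice daily for five consecutive days, as a tolerability run before the infected-mouse study. Body and organ weights were checked for gross changes. Plasma compound levels were measured 12 h after the last dose.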

A short description of series [2]: Intrinsic clearance in rat liver microsomes assessed per mg of protein. In kind it is ADME, Microsome. (Liver microsomes are vesicles of endoplasmic reticulum, rich in cytochrome P450 enzymes.)
A further series relates to Hepatitis C virus. In words: Antiviral activity against HCV1b infected in human Huh-7 cells assessed as inhibition of viral RNA replication after 96 hrs by ELISA assay in presence of 10% fetal calf serum. In kind it is functional, organism-based, Hepacivirus hominis. To be noted: genotype 1b, Huh-7, 96 h. On the technique in general: In an ELISA, binding on a coated surface is turned into a signal by an enzyme label.

The next series deals with Cytochrome P450 2D6 (Homo sapiens, UniProt P10635). The series is described as follows: Inhibition of CYP2D6 up to 50 uM. In kind it is ADME.
Chain of Cytochrome P450 2D6 (P10635 whole entry): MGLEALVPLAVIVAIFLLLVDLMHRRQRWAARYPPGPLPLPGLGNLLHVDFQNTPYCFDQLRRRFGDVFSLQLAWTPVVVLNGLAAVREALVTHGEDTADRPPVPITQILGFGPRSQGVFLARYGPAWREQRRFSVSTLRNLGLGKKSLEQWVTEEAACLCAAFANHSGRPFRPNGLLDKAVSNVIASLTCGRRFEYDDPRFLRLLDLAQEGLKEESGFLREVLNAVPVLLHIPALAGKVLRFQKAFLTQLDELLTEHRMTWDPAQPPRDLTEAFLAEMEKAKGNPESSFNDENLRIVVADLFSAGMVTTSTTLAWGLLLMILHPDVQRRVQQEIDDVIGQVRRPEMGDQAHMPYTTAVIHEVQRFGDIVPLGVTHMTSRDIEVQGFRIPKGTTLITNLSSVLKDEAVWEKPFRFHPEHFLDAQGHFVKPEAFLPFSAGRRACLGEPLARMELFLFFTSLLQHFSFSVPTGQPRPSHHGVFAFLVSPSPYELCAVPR
The nature of series [3]: Intrinsic clearance in dog liver microsomes assessed per mg of protein presence of UDPGA. In kind it is ADME, Canis lupus familiaris, Microsome.
The nature of series [4]: Plasma concentration in HCV1b infected humanized uPA+/+-SCID mouse at 10 mg/kg, ip bid for 4 days measured 12 hrs after last post dose. The series is classed as ADME, organism-based. On the set-up: dose 10 mg/kg, route intraperitoneal. A digest of the protocol:
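Three humanized uPA+/+-SCID mice infected with genotype 1b HCV received 10 or 50 mg/kg ip twice daily for 4 days, in PEG400/water 30%/70%. Trough plasma concentration was taken 12 h after the last dose.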

A further series has as its target Cytochrome P450 3A4 (Homo sapiens, UniProt P08684). In words: Inhibition of CYP3A4 up to 50 uM. The series is classed as ADME.
A short description of series [5]: Intrinsic clearance in human liver microsomes assessed per mg of protein presence of UDPGA. In kind it is ADME, Microsome.
The target in series [6] is T1, DNA polymerase alpha catalytic subunit (Homo sapiens) (UniProt P09884).
T1 sequence (whole entry): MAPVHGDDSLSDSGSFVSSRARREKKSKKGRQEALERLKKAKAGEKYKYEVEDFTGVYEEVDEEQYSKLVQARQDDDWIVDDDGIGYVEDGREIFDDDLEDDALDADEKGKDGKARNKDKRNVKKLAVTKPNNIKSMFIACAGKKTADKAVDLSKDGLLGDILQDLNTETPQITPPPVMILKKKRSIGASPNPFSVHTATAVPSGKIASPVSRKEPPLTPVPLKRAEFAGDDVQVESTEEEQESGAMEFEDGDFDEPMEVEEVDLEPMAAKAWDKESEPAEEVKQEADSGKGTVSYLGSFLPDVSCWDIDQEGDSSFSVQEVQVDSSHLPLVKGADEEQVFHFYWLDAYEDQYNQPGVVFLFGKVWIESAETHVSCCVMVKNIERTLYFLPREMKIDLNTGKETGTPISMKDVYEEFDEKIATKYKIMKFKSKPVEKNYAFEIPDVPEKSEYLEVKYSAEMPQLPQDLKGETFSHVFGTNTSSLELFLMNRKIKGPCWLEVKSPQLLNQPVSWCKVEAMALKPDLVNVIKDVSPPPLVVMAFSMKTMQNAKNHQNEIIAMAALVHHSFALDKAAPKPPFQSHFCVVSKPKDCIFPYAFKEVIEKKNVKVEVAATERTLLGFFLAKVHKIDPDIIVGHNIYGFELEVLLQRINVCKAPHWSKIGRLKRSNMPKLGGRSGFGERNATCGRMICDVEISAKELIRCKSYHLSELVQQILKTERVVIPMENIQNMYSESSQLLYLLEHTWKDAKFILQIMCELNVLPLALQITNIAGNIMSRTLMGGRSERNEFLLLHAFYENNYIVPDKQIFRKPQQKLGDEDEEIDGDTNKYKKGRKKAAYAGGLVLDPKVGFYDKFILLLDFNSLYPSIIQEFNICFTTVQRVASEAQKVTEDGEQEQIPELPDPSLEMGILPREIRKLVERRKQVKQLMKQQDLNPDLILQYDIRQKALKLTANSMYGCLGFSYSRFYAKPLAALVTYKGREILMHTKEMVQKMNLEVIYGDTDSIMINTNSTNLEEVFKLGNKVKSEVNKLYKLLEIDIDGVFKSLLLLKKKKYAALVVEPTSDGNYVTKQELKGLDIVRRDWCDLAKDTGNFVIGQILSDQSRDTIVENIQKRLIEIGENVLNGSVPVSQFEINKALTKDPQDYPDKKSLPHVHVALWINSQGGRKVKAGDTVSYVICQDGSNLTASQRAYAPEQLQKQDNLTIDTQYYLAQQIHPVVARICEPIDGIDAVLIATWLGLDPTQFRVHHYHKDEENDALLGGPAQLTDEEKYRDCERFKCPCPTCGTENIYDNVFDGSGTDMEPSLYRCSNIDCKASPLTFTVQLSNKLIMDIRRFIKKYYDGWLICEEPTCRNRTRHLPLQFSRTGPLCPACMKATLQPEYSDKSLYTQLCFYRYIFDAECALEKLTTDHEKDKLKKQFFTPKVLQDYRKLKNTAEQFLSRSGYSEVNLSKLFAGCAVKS
The series is described as follows: Inhibition of human DNA polymerase alpha up to 50 uM.

Series [7] is described as follows: AUC in dog at 2 mg/kg, po. The following applies: plasma. In kind it is ADME, organism-based, Canis lupus familiaris. On the set-up: dose 2 mg/kg, route oral. A digest of the protocol: (§1)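 Single-dose PK of the bis-HCl salt, n = 3 per species (dog po n = 2). Intravenous doses: rat 3, dog 1, rhesus 2 mg/kg, in DMSO/PEG400/water 20%/60%/20%. Oral doses: rat 3, dog 2, rhesus 4 mg/kg, in PEG400 for rat and dog and PEG400/water 70%/30% for rhesus.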

The nature of series [8]: Cmax in rhesus monkey at 2 mg/kg, iv and 4 mg/kg, po. The series is classed as ADME, organism-based, Macaca mulatta. The following applies: in vivo. A digest of the protocol: as §1
For series [9], the target named is T2, Nuclear receptor subfamily 1 group I member 2 (Homo sapiens, UniProt O75469).
T2 sequence (O75469 whole entry): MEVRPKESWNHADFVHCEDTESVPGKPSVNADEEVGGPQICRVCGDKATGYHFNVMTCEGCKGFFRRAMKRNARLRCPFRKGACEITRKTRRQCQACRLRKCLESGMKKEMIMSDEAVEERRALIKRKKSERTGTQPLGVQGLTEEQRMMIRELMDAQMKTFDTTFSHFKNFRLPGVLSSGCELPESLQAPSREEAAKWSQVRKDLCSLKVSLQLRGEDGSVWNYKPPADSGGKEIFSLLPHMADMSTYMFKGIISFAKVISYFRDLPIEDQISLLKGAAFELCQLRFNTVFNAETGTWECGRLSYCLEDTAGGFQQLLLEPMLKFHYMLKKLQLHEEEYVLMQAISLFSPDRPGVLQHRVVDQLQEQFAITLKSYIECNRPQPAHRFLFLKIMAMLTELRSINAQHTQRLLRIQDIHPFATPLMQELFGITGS
In words: Inhibition of PXR activation up to 50 uM.

Each structure is given as a SMILES string. pEC50: −log10 of the molar value. The source made the active and inactive calls. The rule behind the calls is not given here. Where only a bound is given, the exact number is not on record here.

Data on one compound can be found in ChEMBL document CHEMBL1649090, “Discovery of (7R)-14-cyclohexyl-7-{[2-(dimethylamino)ethyl](methyl) amino}-7,8-dihydro-6H-indolo[1,2-e][1,5]benzoxazocine-11-carboxylic acid (MK-3281), a potent and orally bioavailable finger-loop inhibitor of the hepatitis C virus NS5B polymerase” (J Med Chem, 2011).

Chain of Cytochrome P450 3A4 (P08684 whole entry): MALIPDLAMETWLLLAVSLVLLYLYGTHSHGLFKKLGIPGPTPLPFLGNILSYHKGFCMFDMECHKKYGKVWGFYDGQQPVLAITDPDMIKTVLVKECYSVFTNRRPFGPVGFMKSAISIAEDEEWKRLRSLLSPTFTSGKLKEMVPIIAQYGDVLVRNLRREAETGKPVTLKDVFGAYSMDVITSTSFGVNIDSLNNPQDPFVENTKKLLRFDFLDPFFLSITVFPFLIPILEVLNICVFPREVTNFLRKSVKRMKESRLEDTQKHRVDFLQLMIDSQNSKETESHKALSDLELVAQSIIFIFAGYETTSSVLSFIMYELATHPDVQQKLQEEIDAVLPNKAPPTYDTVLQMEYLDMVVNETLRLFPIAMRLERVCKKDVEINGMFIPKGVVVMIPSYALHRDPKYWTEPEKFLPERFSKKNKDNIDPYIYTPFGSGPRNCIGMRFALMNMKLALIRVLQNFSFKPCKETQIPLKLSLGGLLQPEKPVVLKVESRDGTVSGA

One may read the microsomal CLint as a measure of how fast metabolising enzymes remove a compound, apart from limits set by blood flow. The term pEC50 denotes the EC50 on a negative log10 scale, so that one unit is a factor of ten. What is called AUC is concentration integrated over time. One may read the Cmax as the peak of the concentration-time curve. Turning to `CN(C)CCN(C)[C@H]1COc2ccccc2-c2c(C3CCCCC3)c3ccc(C(=O)O)cc3n2C1` [MK-3281], the concentration at 6 h in [1] was 420 nM. In the series with Mus musculus, the Activity result is “Non-toxic”. Besides, the intrinsic clearance (microsomal CLint) was 7 µL/min/mg in [2], less than 4 µL/min/mg in series [3] and less than 4 µL/min/mg in series [5]. In addition, in the series on Hepatitis C virus, the pEC50 was 7.42. Moreover, the “inhibition (INH)” value (on Cytochrome P450 2D6; against Cytochrome P450 3A4; in series [9]) was “Not Active” each time. In addition, the concentration at 12 h in [4] worked out at 670 nM. In series [6], the inhibition result is “inactive”. The compound further showed an exposure (AUC) in [7] of 8.6 µM·h. Further, the peak level in series [8] (Cmax) was 800 nM.
